# Experiments:
# [1] = molecular target: T1, Autotaxin (Homo sapiens, UniProt Q13822); experiment: Inhibition of recombinant human ATX assessed as reduction in choline release using LPC(16:0) as substrate incubated for 15 hrs
# How it was run: (§1)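 Recombinant human ATX with 16:0 LPC as substrate. Single-point inhibition was tested at 30 μM, and IC50 values were determined.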
# [2] = Protein binding in human plasma measured after 4 hrs by LC-MS/MS analysis; assay type: ADME, cell-free; conditions: read-out: PPB (converted)
# [3] = Octanol/phosphate buffer partition coefficient, LogD of compound at pH 7.4 mixed for 1 hr using benchtop-rotator followed by further incubation for 1 hr by ESI-LC-MS/MS analysis; assay type: physicochemical
# [4] = molecular target: T1, Autotaxin; experiment: Inhibition of LysoPLD activity of ATX in human plasma assessed as reduction in choline release using LPC(16:0) as substrate incubated for 15 hrs; assay type: cell-free
# How it was run: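 LysoPLD activity in human plasma with 16:0 LPC as substrate; IC50 determined.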
# [5] = molecular target: T1, Autotaxin; experiment: Selectivity index, ratio of IC50 for LysoPLD activity of ATX in human plasma to IC50 for recombinant human ATX assessed as reduction in choline release using LPC(16:0) as substrate incubated for 15 hrs
# How it was run: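 Ratio of two IC50 values. One comes from LysoPLD activity in human plasma. The other comes from purified recombinant human ATX. Both assays use 16:0 LPC as substrate.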
# [6] = molecular target: T1, Autotaxin; experiment: Inhibition of recombinant human ATX assessed as reduction in choline release at 30 uM using LPC(16:0) as substrate incubated for 15 hrs relative to control; how it was run: as §1
# [7] = Protein binding in rat plasma measured after 4 hrs by LC-MS/MS analysis; assay type: ADME, cell-free; conditions: read-out: PPB (converted)
# [8] = AUC in Sprague-Dawley rat at 0.5 mg/kg, po administered as single cassette dosing by LC-MS/MS analysis; assay type: ADME, organism-based; conditions: in vivo
# How it was run: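 Rat cassette dosing, 0.5 mg/kg oral; plasma AUC reported.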
IC50 [1] [nM],fraction unbound at 4 h [2],logD at 1 h [3],IC50 [4] [nM],SMILES,also measured
17,0.007,1.07,,O=C(C[C@H]1CC[C@H](C(=O)O)CC1)N1CCc2c(n(Cc3cccc(F)c3)c3ncccc23)C1,
17,,,260,CC(C)(CCCC(=O)N1CCc2c(n(Cc3cccc(F)c3)c3ncccc23)C1)C(=O)O,Ratio IC50 [5]: 15
29,0.004,1.45,,O=C(C[C@H]1CC[C@@H](C(=O)O)CC1)N1CCc2c(n(Cc3cccc(F)c3)c3ncccc23)C1,
830,,,,O=C(O)CCCC(=O)N1CCc2c(n(Cc3ccccc3)c3ncccc23)C1,
24,,,,CC(C)(CCC(=O)N1CCc2c(n(Cc3cccc(F)c3)c3ncccc23)C1)CC(=O)O,
,,,,CC(=O)N1CCc2c(n(Cc3ccccc3)c3ncccc23)C1,inhibition [6]: 51.6%
28,0.01,0.67,,O=C(O)c1ccc(CC(=O)N2CCc3c(n(Cc4cccc(F)c4)c4ncccc34)C2)cc1,
22,0.009,,25,C[C@]1(C(=O)O)CC[C@H](CC(=O)N2CCc3c(n(Cc4ccc(F)cc4F)c4ncccc34)C2)CC1,fraction unbound at 4 h [7]: 0.039; AUC [8]: 677 ng·h/mL
250,,,,O=C(O)CCCCCC(=O)N1CCc2c(n(Cc3ccccc3)c3ncccc23)C1,
12,0.014,,6.1,O=C(CC12CCC(C(=O)O)(CC1)CC2)N1CCc2c(n(Cc3ccc(F)cc3)c3ncccc23)C1,fraction unbound at 4 h [7]: 0.054; AUC [8]: 420 ng·h/mL

# Source: ChEMBL document CHEMBL4616716, “ONO-8430506: A Novel Autotaxin Inhibitor That Enhances the Antitumor Effect of Paclitaxel in a Breast Cancer Model” (ACS Med Chem Lett, 2020)
